From ChEMBL document CHEMBL1123157, “Thromboxane synthetase inhibitors and antihypertensive agents. 1. N-[(1H-imidazol-1-yl)alkyl]aryl amides and N-[(1H-1,2,4-triazol-1-yl)alkyl]aryl amides” (J Med Chem, 1986)
Activity calls are given as the source filed them.

Columns and labels:
[1] = target: T1, Thromboxane-A synthase (Rattus norvegicus) (UniProt P49430); assay: Inhibitory activity for thromboxane synthetase determined by TXB2 levels in platelets from spontaneously hypertensive rats.; parameters: concentration or dose not given beside the values; conditions: concentration not given here
T1 sequence (whole entry): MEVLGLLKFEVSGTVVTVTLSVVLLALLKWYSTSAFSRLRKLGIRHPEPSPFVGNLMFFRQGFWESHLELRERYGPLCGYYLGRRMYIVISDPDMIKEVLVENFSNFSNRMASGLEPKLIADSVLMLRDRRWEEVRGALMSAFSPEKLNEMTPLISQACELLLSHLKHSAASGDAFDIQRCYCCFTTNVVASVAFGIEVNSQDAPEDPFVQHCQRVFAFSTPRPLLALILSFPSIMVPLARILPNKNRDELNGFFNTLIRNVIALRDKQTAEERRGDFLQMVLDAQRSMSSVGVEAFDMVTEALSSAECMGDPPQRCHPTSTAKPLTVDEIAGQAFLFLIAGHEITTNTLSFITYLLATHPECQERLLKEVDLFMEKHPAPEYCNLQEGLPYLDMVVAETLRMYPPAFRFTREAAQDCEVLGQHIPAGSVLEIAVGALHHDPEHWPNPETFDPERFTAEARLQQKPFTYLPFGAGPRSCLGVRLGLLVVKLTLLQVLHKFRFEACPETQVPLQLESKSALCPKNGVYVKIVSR
Outline: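 Washed SHR platelets in oxygenated Krebs phosphate buffer, pH 7.4, 4.5-6.0 × 10^4/μL, incubated with vehicle or drug for 10 min at 37 °C. Stopped with ice and citric acid. Supernatant TXB2 measured by RIA; TXB2 in boiled controls subtracted; % inhibition calculated. IC50 read graphically from % inhibition vs log concentration; single-point screen at 10^-4 M.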

Rattus norvegicus [2] = assay: Antihypertensive activity in spontaneously hypertensive rats at 100 mg/kg po/day for 2 days; assay type: functional, organism-based; parameters: dose 100 mg/kg
Outline: (§1)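 Male 16-week-old Okamoto SHR (mean arterial pressure about 170 mmHg), 1-3 rats per compound. Given by gavage in 2% preboiled starch (50 mg/mL), 100 mg/kg or less, with 0.9% NaCl load (25 mL/kg). Second dose without saline 24 h later. Mean arterial pressure measured 28 h after first dose. Active if ≤116 mmHg in one rat or mean ≤122 mmHg in two.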

Rattus norvegicus [3] = assay: Antihypertensive activity in spontaneously hypertensive rats tested at 100 mg/kg po/day for 2 days; assay type: functional, organism-based; parameters: dose 100 mg/kg; outline: as §1

| SMILES | inhibition [1] [%] | Activity (Rattus norvegicus [2]) | Activity (Rattus norvegicus [3]) |
| --- | --- | --- | --- |
| Cc1nccn1CCCNC(=O)c1ccc(Cl)cc1 | 0 | Active |  |
| O=C(NCCCCn1cncn1)c1cccc(Cl)c1 | 87 |  | inactive |
| O=C(O)c1ccccc1C(=O)NCCCCn1ccnc1 | 50 |  | inactive |
| CS(=O)(=O)c1ccc(C(=O)NCCCn2ccnc2)cc1 | 80 |  | inactive |
| O=C(NCCn1ccnc1)c1ccc(Cl)c(Cl)c1 | 59 |  | inactive |
| O=C(NCCCn1ccnc1)C1CC1c1ccccc1 (configuration not stated) | 100 |  | inactive |
| Cc1nccn1CCCNC(=O)c1cccc(Cl)c1 | 59 |  | inactive |
| O=C(NCCCCn1ccnc1)c1ccc(Cl)c(Cl)c1 | 100 |  | inactive |
| Cc1cn(CCCNC(=O)c2cccc(Br)c2)cn1 | 93 |  | inactive |
| COc1cc(C(=O)NCCCn2ccnc2)cc(OC)c1OC | 100 |  | inactive |
| O=C(NCCCn1ccnc1)C(=O)c1ccccc1 | 80 |  | inactive |
| O=C(NCCCn1ccnc1)c1ccc(-c2ccccc2)cc1 | 100 |  | inactive |
| CC(C)(C)c1ccc(C(=O)NCCCn2cncn2)cc1 | 86 |  | inactive |
| O=C(NCCCCn1cncn1)c1ccc(Cl)c(Cl)c1 | 82 |  | inactive |
| O=C(NCCCCn1cncn1)c1ccc(Cl)cc1 | 52 |  | inactive |
| O=C(NC/C=C/Cn1ccnc1)c1ccc(C(F)(F)F)cc1 (stereo in doubt; 53) | 93 |  | inactive |
| O=C(NCCCn1ccnc1)c1ccccc1Br | 50 |  | inactive |
| Cc1nccn1CCCNC(=O)c1cccc(Br)c1 | 64 |  | inactive |
| O=C(Cc1ccc(F)cc1)NCCCn1ccnc1 | 33 |  | inactive |
| CC(=O)Nc1ccc(C(=O)NCCCn2cncn2)cc1 | 75 |  | inactive |
| O=C(NCCCCn1ccnc1)c1ccccc1 | 91 |  | inactive |

| SMILES | inhibition [1] [%] | Activity (Rattus norvegicus [2]) | Activity (Rattus norvegicus [3]) |
| --- | --- | --- | --- |
| CCc1nccn1CCCNC(=O)c1ccc(Cl)cc1 | 32 |  | inactive |
| Cc1ccc(C(=O)NCCCn2ccnc2)cc1 | 83 |  | inactive |
| O=C(/C=C/c1ccc(Cl)cc1)NCCCn1cncn1 | 47 |  | inactive |
| COc1cc(C(=O)NCCCn2cncn2)cc(OC)c1OC | 64 |  | inactive |
| O=C(NCCCn1ccnc1)c1ccccc1 | 96 |  | inactive |
| O=C(NC/C=C/Cn1ccnc1)c1ccc(Cl)cc1 (stereo in doubt; 51) | 100 |  | inactive |
| O=C(COc1ccc(Cl)cc1)NCCCn1ccnc1 | 85 |  | inactive |
| Cc1nccn1CCCNC(=O)c1cccc(C(F)(F)F)c1 | 75 |  | inactive |
| CC(CCNC(=O)c1cccc(Cl)c1)n1ccnc1 (configuration not stated) | 93 |  | inactive |
| O=C(NCCCCCCCCn1ccnc1)c1ccc(Br)cc1 | 100 |  |  |
| O=C(NCCCn1cncn1)c1cccc(Br)c1 | 85 |  | inactive |
| O=C(NCCCn1cncn1)c1ccc(Br)cc1 | 40 |  | inactive |
| O=C(Cc1cccc(Cl)c1)NCCCn1cncn1 | 0 |  | inactive |
| O=C(NCCCn1ccnc1)c1ccc(F)cc1 | 87 |  | inactive |
| O=C(NCCCCCn1cncn1)c1ccc(Br)cc1 | 81 |  | inactive |
| O=C(O)c1ccc(OCCn2ccnc2)cc1 | 98 |  |  |
| O=C(NCCCn1cncn1)c1ccc(C(=O)c2ccccc2)cc1 | 65 |  | inactive |
| O=C(COc1ccccc1)NCCCn1ccnc1 | 86 |  | inactive |
| O=C(NCCn1cncn1)c1ccc(Br)cc1 | 0 |  | inactive |
| O=C(NCCCCn1cncn1)c1ccc(C(F)(F)F)cc1 | 38 |  | inactive |
| O=C(NCCCn1ccnc1)c1cccc(F)c1 | 96 |  | inactive |

| SMILES | inhibition [1] [%] | Activity (Rattus norvegicus [2]) | Activity (Rattus norvegicus [3]) |
| --- | --- | --- | --- |
| CC(=O)c1ccc(C(=O)NCCCn2ccnc2)cc1 | 90 |  | inactive |
| CCCCOc1ccc(C(=O)NCCCn2ccnc2)cc1 | 75 |  | inactive |
| Cc1nccn1CCCNC(=O)c1ccc(Br)cc1 | 66 |  | inactive |
| CCNc1ccccc1C(=O)NCCCn1ccnc1 | 86 |  | inactive |
| O=C(NCCCn1cncn1)c1ccc(Cl)cc1 | 16 |  | inactive |
| Cc1nccn1CCCNC(=O)c1ccc(Cl)c(Cl)c1 | 82 |  | inactive |
| COc1ccc(C(=O)NCCCn2cncn2)cc1 | 70 |  | inactive |
| CC(CNC(=O)c1ccc(Cl)cc1)Cn1ccnc1 (configuration not stated) | 100 |  | inactive |
| O=C(NCCCCn1cncn1)c1ccc(Br)cc1 | 88 |  | inactive |
| O=C(O)c1ccccc1C(=O)NCCCn1ccnc1 | 82 |  | inactive |
| O=C(CCc1ccccc1)NCCCn1ccnc1 | 64 |  | inactive |
| O=C(NCCCCCn1ccnc1)c1ccc(Br)cc1 | 100 |  | inactive |
| O=C(NCCCn1cncn1)c1cccc(C(F)(F)F)c1 | 71 |  | inactive |
| O=C(NCCCn1cncn1)c1ccc(F)cc1 | 67 |  | inactive |
| Cc1cn(CCCNC(=O)c2ccc(I)cc2)cn1 | 99 |  | inactive |
| CNc1ccccc1C(=O)NCCCn1ccnc1 | 57 |  | inactive |
| O=C(NCCCn1ccnc1)c1ccc(Cl)c(Cl)c1 | 93 |  | inactive |
| O=C(NCCCn1ccnc1)c1ccccc1F | 84 |  | inactive |
| CC(CCNC(=O)c1ccc(Br)cc1)n1ccnc1 (configuration not stated) | 91 |  | inactive |
| O=C(NC/C=C/Cn1ccnc1)c1ccc(C(F)(F)F)cc1 (stereo in doubt; 54) | 95 |  | inactive |
| O=C(NCCCn1cncn1)c1ccccc1-c1ccccc1 | 65 |  | inactive |

| SMILES | inhibition [1] [%] | Activity (Rattus norvegicus [2]) | Activity (Rattus norvegicus [3]) |
| --- | --- | --- | --- |
| CN(C)c1ccc(C(=O)NCCCn2ccnc2)cc1 | 93 |  | inactive |
| O=C(NCCCn1cncn1)c1cccc(F)c1 | 82 |  | inactive |
| CCCCOc1ccc(C(=O)NCCCn2cncn2)cc1 | 71 |  | inactive |
| O=C(NCCCn1ccnc1)c1ccc(C(=O)c2ccccc2)cc1 | 100 |  | inactive |
| O=C(COc1ccc(Cl)cc1)NCCCn1cncn1 | 56 |  | inactive |
| CC(CCNC(=O)c1ccc(C(F)(F)F)cc1)n1ccnc1 (configuration not stated) | 94 |  | inactive |
| O=C(NC/C=C/Cn1ccnc1)c1ccc(Cl)cc1 (stereo in doubt; 52) | 91 |  | inactive |
| O=C(NCCCCn1cncn1)c1ccccc1-c1ccccc1 | 89 |  | inactive |
| O=C(NCCCn1cncn1)c1ccccc1F | 25 |  | inactive |
| O=C(NCCCn1cncn1)c1cccc([N+](=O)[O-])c1 | 72 |  | inactive |
| COc1ccc(C(=O)NCCCn2ccnc2)cc1 | 89 |  | inactive |
| CC(CNC(=O)c1ccc(Cl)c(Cl)c1)Cn1ccnc1 (configuration not stated) | 86 |  | inactive |
| O=C(NCCCCCn1cncn1)c1ccc(Cl)cc1 | 79 |  | inactive |
| CC(=O)Nc1ccc(C(=O)NCCCn2ccnc2)cc1 | 99 |  | inactive |
| N#Cc1ccc(C(=O)NCCCn2ccnc2)cc1 | 91 |  | inactive |
| O=C(O)c1ccccc1C(=O)NCCCn1cncn1 | 23 |  | inactive |
| O=C(NCCCn1cncn1)c1cccc(Cl)c1 | 86 |  | inactive |
| CC(CCNC(=O)c1ccc(Cl)cc1)n1ccnc1 (configuration not stated) | 96 |  | inactive |
| O=C(NCCCn1ccnc1)c1ccccc1Cl | 100 |  | inactive |
